The nature of experiment [1]: inhibitors of TNFa-induced NFkB p65 translocation, primary screen, imaging, HUVEC, MLSMR starter and 10KST1 sets (AID 438;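 active = inhibition above 20% together with a positive visual image hit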;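 also: compound added about 3h40 before a 20 min TNFalpha stimulation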;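 as to inhibition: signal is the nuclear over cytoplasmic p65 intensity ratio per well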). The note with it: HUVEC TNFa-induced p65 nuclear translocation; cell count: measured here: nuclei count (cytotoxicity indicator), at 2.08 µM; inhibition: at 2 µM, stronger effect = higher value, 0% TNFa-plus-vehicle, 100% no-TNFa wells.
A short description of experiment [2]: reduction of polyQ htt aggregates in cells – imaging, exon1htt(103Q)mCFP cells, high-content imaging, primary screen (AID 483;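 active = visual image review flags a hit and inhibition of aggregation exceeds 20%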;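 also: compound exposure lasted 3 days before fixation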;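 as to nuclei count: percent of the per-plate median nuclei count of sample wells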). The note with it: exon1htt(103Q)mCFP cell line, aggregate imaging, at 2 µM; inhibition of aggregation: stronger effect = higher value; nuclei count: measured here: cell count, toxicity.
The nature of experiment [3]: endothelial E-selectin expression blockers – imaging, HUVEC, immunofluorescence, MLSMR starter and 10KST1 sets, primary screen (AID 487;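 active = visually confirmed hit in the image check and inhibition above 20%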;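 as to inhibition: signal is fraction of cell area covered by stained E-selectin grains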;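 as to nuclei count: 100% = median nuclei count of all wells on the same plate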). The conditions noted are these: HUVEC TNFalpha-induced E-selectin immunofluorescence imaging, at 2 µM; inhibition: stronger effect = higher value; nuclei count: measured here: cell number, toxicity.
In experiment [4] the target is Voltage-gated potassium channel subunit beta-2 (Rattus norvegicus) (UniProt P62483). Description: inhibitors of rat Kvbeta2 reductase activity – biochemical, NADPH fluorescence, primary screen (AID 622).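 Also: slope of raw intensity against log time taken from 70 to 1610 s.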 The conditions noted are these: recombinant KvBeta, 4-cyanobenzaldehyde reduction, at 10 µM, stronger effect = higher value.
Chain of Voltage-gated potassium channel subunit beta-2 (Rattus norvegicus) (P62483 whole entry, looked up): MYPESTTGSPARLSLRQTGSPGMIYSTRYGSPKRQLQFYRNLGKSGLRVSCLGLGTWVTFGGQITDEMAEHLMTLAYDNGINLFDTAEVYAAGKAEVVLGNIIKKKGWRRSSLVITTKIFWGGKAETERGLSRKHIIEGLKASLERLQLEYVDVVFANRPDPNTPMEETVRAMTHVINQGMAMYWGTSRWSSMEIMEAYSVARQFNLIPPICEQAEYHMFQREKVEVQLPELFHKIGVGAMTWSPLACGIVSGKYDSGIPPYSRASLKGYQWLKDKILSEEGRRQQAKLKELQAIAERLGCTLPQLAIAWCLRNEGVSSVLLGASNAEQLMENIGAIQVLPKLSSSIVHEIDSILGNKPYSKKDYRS
The target is the same in experiment [5]. Description: enhancers of rat Kvbeta2 NADPH turnover – biochemical, NADPH fluorescence, primary screen (AID 623;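 active = NADPH fluorescence slope more negative than the mean of all samples by about 3 SD, 99.7% confidence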;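 also: fluorescence intensity change per second fitted from 20 to 320 s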). The conditions noted are these: Recombinant KvBeta, NADPH fluorescence decrease slope, 10 min; at 10 µM; stronger effect = lower value.
In experiment [6] the target is Muscarinic acetylcholine receptor M4 (Homo sapiens) (UniProt P08173). Description: M4-linked GIRK flux change, two-sided – cell-based, HEK293 M4/GIRK, thallium flux, BTC-AM, M4 allosteric agonist project, primary screen (AID 625;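 active = fluorescence slope after compound addition differing from the mean of all tested samples at 99.7% confidence, mostly higher but some lower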;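 also: thallium influx through GIRK channels coupled to M4 in HEK293 cells with BTC-AM dye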). The note with it: at 10 µM, actives lie on both sides. An outline of the steps: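 Material: HEK293 cells with M4 receptor and GIRK channels; Times: cells overnight at 37 °C, BTC-AM loading 1 h, reads 2 min total; Technique: kinetic BTC-AM fluorescence sampled at 1 Hz, 10 s pre-addition baseline; Read-out basis: slope over 15–24 s of trace normalized to starting intensity; Controls: carbachol positive, DMSO negative.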
Chain of Muscarinic acetylcholine receptor M4 (Homo sapiens) (P08173 whole entry, looked up): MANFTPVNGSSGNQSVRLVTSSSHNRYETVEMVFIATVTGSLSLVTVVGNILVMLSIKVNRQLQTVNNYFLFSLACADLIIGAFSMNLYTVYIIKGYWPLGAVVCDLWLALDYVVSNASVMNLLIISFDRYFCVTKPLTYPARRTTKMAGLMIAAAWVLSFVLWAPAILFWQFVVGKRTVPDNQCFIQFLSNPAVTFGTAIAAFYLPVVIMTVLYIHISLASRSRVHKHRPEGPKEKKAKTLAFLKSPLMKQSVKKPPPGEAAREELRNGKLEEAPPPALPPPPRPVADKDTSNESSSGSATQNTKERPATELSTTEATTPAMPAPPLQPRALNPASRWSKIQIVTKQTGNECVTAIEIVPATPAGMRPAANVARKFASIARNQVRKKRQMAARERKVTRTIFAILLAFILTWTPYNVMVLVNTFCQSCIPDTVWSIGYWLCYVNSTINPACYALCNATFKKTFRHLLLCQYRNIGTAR

Experiment [7] can be described thus: blockers of RIG-like receptor reporter activation – cell-based, Sendai virus stimulus, luciferase, 10K MLSCN set, TLR/RLR signaling modifier project, primary screen (AID 602276;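 active = inhibition at or above 50% at 10 µM; inactive = inhibition below 50%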;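 also: firefly luciferase from ISG56 promoter only with Renilla not read in this screen; 0% = Sendai virus plus DMSO and 100% = medium plus DMSO without virus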). The note with it: HEK293 RL24 IRF3 luciferase reporter, at 10 µM, stronger effect = higher value. A general note: Reporter assays use an easily measured gene product as a stand-in for the process of interest.

Experiment [8] can be described thus: TLR3 IRF3 reporter activation blockers – cell-based, poly I:C stimulus, luciferase, 10K MLSCN set, primary screen (AID 602277;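 active = inhibition of the reporter signal at or above 50%; inactive = inhibition below 50%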). The note with it: HEK293-TLR3 RL24 IRF3 luciferase reporter, at 10 µM, stronger effect = higher value.

This note sets out measurements from PubChem BioAssay.

The structures appear in SMILES notation. Calls of active or inactive are those of the source.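 The calls were made as follows, unless noted: active = fluorescence slope higher than the sample average by over 3 SD (cut at about -0.22 in these data, passing the limit was not always enough); inactive = the rest.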

One may read the inhibition as the relative decrease from the control value, in per cent. Regarding `CC(NC(=O)c1ccccc1NC(=O)c1ccco1)C(=O)O` (stereo not drawn), the cell count in experiment [1] amounted to 438. The inhibition in experiment [1] is 0.9% (inactive); in experiment [3], -67.5% (inactive); in experiment [7], 23.6% (inactive); in experiment [8] it was 20% (inactive). In addition, the inhibition of aggregation in experiment [2] was -9.6% (inactive). For the same compound, the values for the nuclei count in experiment [2] and in experiment [3] were 100% and 121%, respectively. Also, the fluorescence slope in experiment [4] is -0.551 (inactive); in experiment [6], 0.006 (inactive). Also, the NADPH fluorescence slope in experiment [5] is -5.5e-05 (inactive).
As to `CCOC(=O)Cc1nnc(NC(=O)CSc2nnc3c4ccccc4n(C(C)C)c3n2)s1`, the cell count in experiment [1] was 359. The inhibition is -7.7% (inactive) in experiment [1], -158% (inactive) in experiment [3], 18% (inactive) in experiment [7] and 25.8% (inactive) in experiment [8]. For the same compound, the inhibition of aggregation in experiment [2] is -10.9% (inactive). Moreover, the results for the nuclei count in experiment [2] and in experiment [3] were 94.3% and 90.2%, respectively. Further, the fluorescence slope in experiment [4] is -0.554 (inactive); in experiment [6], 0.00407 (inactive). For the same compound, the NADPH fluorescence slope in experiment [5] was -3.3e-05 (inactive).
Take `O=S(=O)(NCCSc1ccccc1)c1cccs1`: the cell count in experiment [1] was 652. Besides, the inhibition in experiment [1] was -6.3% (inactive); in experiment [3] it was -12.2% (inactive); in experiment [7], 5.83% (inactive); in experiment [8], 11.1% (inactive). Moreover, in experiment [2], the inhibition of aggregation is -14.5% (inactive). Besides, the nuclei count in experiment [2] was 103%; in experiment [3], 104%. The fluorescence slope is -0.208 (inactive) in experiment [4] and 0.00557 (inactive) in experiment [6]. Further, in experiment [5], the NADPH fluorescence slope was -2e-05 (inactive).
In the case of `CCc1ccc2c(CN(CC)Cc3nc4ccccc4c(=O)[nH]3)cc(=O)oc2c1`, the cell count in experiment [1] came to 530. Besides, the inhibition is 1.4% (inactive) in experiment [1], -23.3% (inactive) in experiment [3], 17.1% (inactive) in experiment [7] and 26.9% (inactive) in experiment [8]. Moreover, the inhibition of aggregation in experiment [2] was 2% (inactive). The results for the nuclei count in experiment [2] and in experiment [3] were 114% and 107%, respectively. In addition, the fluorescence slope in experiment [4] was -0.57 (inactive); in experiment [6], 0.00486 (inactive). Further, in experiment [5], the NADPH fluorescence slope was 5.5e-06 (inactive).
As to `Cc1cc(NS(=O)(=O)c2ccc(NC(=O)C(C)N3C(=O)c4ccccc4C3=O)cc2)nc(C)n1` (stereo not drawn), the cell count in experiment [1] came out at 257. The inhibition in experiment [1] is -2.1% (inactive); in experiment [3], -11.1% (inactive); in experiment [7] it was 14.9% (inactive); in experiment [8] it was 18.8% (inactive). Besides, the inhibition of aggregation in experiment [2] is 4.6% (inactive). Further, the nuclei count in experiment [2] stood at 98.5%; in experiment [3], 90.8%. In addition, the fluorescence slope in experiment [4] was -0.557 (inactive); in experiment [6], 0.00257 (inactive). In addition, the NADPH fluorescence slope in experiment [5] is -5.8e-05 (inactive).
For the compound `CCN(CC)c1ccc(NC(=O)c2[nH]c(C)c(C(C)=O)c2C)c(C)c1`, in experiment [1], the cell count was determined as 911. The inhibition was 7.1% (inactive) in experiment [1], -105% (inactive) in experiment [3], 2.56% (inactive) in experiment [7] and -8.53% (inactive) in experiment [8]. The inhibition of aggregation in experiment [2] was 8.4% (inactive). Besides, the figures for the nuclei count in experiment [2] and in experiment [3] were 109% and 136%, respectively. Besides, the figures for the fluorescence slope in experiment [4] and in experiment [6] were -0.555 (inactive) and 0.00732 (inactive), respectively. The NADPH fluorescence slope in experiment [5] is -3.3e-05 (inactive).
`COC(=O)c1ccccc1NC(=O)Nc1cccs1`: the cell count in experiment [1] amounted to 567. The inhibition was -11.5% (inactive) in experiment [1], -29.5% (inactive) in experiment [3], 10.3% (inactive) in experiment [7] and 11.6% (inactive) in experiment [8]. Besides, the inhibition of aggregation in experiment [2] was -4.6% (inactive). Moreover, the nuclei count in experiment [2] was 96.1%; in experiment [3] it was 110%. The results for the fluorescence slope in experiment [4] and in experiment [6] were -0.425 (inactive) and 0.00583 (inactive), respectively. Further, in experiment [5], the NADPH fluorescence slope is -9.4e-05 (inactive).
Take `COC(=O)c1cn(-c2ccccc2)nc1C(=O)OC`: in experiment [1], the cell count stood at 232. Also, the inhibition is 5.8% (inactive) in experiment [1], 24% (inactive) in experiment [3], 4.01% (inactive) in experiment [7] and 1.15% (inactive) in experiment [8]. In experiment [2], the inhibition of aggregation is -0.8% (inactive). Further, the nuclei count in experiment [2] was determined as 92.6%; in experiment [3], 77.4%. Also, the fluorescence slope in experiment [4] was -0.441 (inactive); in experiment [6], 0.00607 (inactive). The NADPH fluorescence slope in experiment [5] was -7.4e-05 (inactive).
As to `Clc1ccccc1-c1nnc2sc(-c3ccccn3)nn12`, the cell count in experiment [1] stood at 420. The inhibition in experiment [1] was -4.1% (inactive); in experiment [3], -102% (inactive); in experiment [7] it was 14.6% (inactive); in experiment [8] it was 14.1% (inactive). Further, the inhibition of aggregation in experiment [2] is 24.3% (inactive). For the same compound, the nuclei count was found to be 84.8% in experiment [2] and 118% in experiment [3]. Besides, the fluorescence slope in experiment [4] is -0.447 (inactive); in experiment [6], 0.00382 (inactive). Further, the NADPH fluorescence slope in experiment [5] is -6.3e-05 (inactive).
On to `Cc1ccc(S(=O)(=O)N2CCCC2)cc1S(=O)(=O)N1CCCC1`, for which the cell count in experiment [1] was 698. Further, the inhibition was -9% (inactive) in experiment [1], 10.3% (inactive) in experiment [3], 13.4% (inactive) in experiment [7] and 12.9% (inactive) in experiment [8]. Also, the inhibition of aggregation in experiment [2] was -7.5% (inactive). The nuclei count in experiment [2] was 111%; in experiment [3], 116%. The fluorescence slope is -0.609 (inactive) in experiment [4] and 0.00607 (inactive) in experiment [6]. In addition, the NADPH fluorescence slope in experiment [5] is -1.2e-05 (inactive).
`CC(C)(C)Nc1nc(OCC(F)(F)F)nc(OCC(F)(F)F)n1`: in experiment [1], the cell count amounted to 448. The inhibition was 11.9% (inactive) in experiment [1], -0.8% (inactive) in experiment [3], 7.39% (inactive) in experiment [7] and 8.5% (inactive) in experiment [8]. Also, the inhibition of aggregation in experiment [2] was -14.2% (inactive). Further, the nuclei count in experiment [2] was 103%; in experiment [3], 114%. Also, the fluorescence slope is -0.424 (inactive) in experiment [4] and 0.00457 (inactive) in experiment [6]. The NADPH fluorescence slope in experiment [5] was -0.000395 (inactive).
`Cc1ccc(OCC(=O)NCCN2CCCC2)cc1`: the cell count in experiment [1] worked out at 424. Also, the inhibition in experiment [1] was 0% (inactive); in experiment [3], -65.5% (inactive); in experiment [7] it was 15.6% (inactive); in experiment [8] it was 28% (inactive). Also, in experiment [2], the inhibition of aggregation was 5% (inactive). Moreover, the nuclei count turned out to be 101% in experiment [2] and 102% in experiment [3]. Besides, the fluorescence slope in experiment [4] is -0.404 (inactive); in experiment [6] it was 0.00568 (inactive). Besides, the NADPH fluorescence slope in experiment [5] was -0.000132 (inactive).
Turning to `Cc1ccc(-c2cc(C(F)F)nc(NCc3cccnc3)n2)cc1`, the cell count in experiment [1] turned out to be 590. Besides, the inhibition in experiment [1] was -26.5% (inactive); in experiment [3], -97.8% (inactive); in experiment [7] it was 7% (inactive); in experiment [8] it was -13.6% (inactive). In addition, the inhibition of aggregation in experiment [2] was -44.3% (inactive). The nuclei count was found to be 81.9% in experiment [2] and 118% in experiment [3]. The fluorescence slope in experiment [4] is -0.467 (inactive); in experiment [6] it was 0.00586 (inactive). Also, in experiment [5], the NADPH fluorescence slope was -1.4e-06 (inactive).
